# Test results: ChEMBL document CHEMBL1156235, “A novel class of antihyperlipidemic agents with low density lipoprotein receptor up-regulation via the adaptor protein autosomal recessive hypercholesterolemia” (J Med Chem, 2010)
# pIC50: −log10 of the molar value. Activity calls are given as the source filed them. The calls are words filed in the database; no cut-off is given here.
# What was measured:
# [1] = test system: Hamster; experiment: Antihyperlipidemic activity in high-cholesterol diet fed po dosed hamster model assessed as reduction of plasma total LDL cholesterol level administered qd for 7 days; type: functional, organism-based; conditions: Cricetinae
# Outline: (§1)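 Hamsters fed a rich diet for 1 week were dosed orally by gavage once daily for 1 week. Plasma total cholesterol and LDL-C were then measured. Values are mean ± SEM.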
# [2] = test system: Hamster; experiment: Antihyperlipidemic activity in high-cholesterol diet fed po dosed hamster model assessed as reduction of plasma total cholesterol level administered qd for 7 days; type: functional, organism-based; conditions: Cricetinae; outline: as §1
# [3] = biological target: T1, Sterol O-acyltransferase 1 (Rattus norvegicus, UniProt O70536); experiment: Inhibition of rat macrophages ACAT
# T1 sequence (O70536 whole entry): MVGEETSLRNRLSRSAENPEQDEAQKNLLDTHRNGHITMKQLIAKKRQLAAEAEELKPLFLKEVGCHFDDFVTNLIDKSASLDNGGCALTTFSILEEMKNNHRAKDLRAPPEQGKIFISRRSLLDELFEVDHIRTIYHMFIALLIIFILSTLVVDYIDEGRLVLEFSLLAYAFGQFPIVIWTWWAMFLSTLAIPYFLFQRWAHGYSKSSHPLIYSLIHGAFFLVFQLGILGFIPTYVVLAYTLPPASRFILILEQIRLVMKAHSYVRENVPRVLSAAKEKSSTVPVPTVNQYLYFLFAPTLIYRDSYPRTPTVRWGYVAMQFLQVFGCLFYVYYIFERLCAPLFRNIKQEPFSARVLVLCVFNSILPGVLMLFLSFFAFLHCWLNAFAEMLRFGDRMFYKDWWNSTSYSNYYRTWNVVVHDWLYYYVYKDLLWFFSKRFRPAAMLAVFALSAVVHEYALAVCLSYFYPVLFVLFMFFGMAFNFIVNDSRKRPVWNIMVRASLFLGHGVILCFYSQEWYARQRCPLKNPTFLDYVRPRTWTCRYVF
# Outline: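 ACAT was taken from rat macrophages, and inhibition was measured once (n = 1).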
# [4] = test system: HepG2; experiment: Upregulation of LDL receptor expression in human HepG2 cells assessed as DiI-LDL uptake after 19 hrs; type: functional; conditions: HepG2, 19 h
# Outline: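 HepG2 cells were grown 2-3 days in DMEM/F-12 with 10% FBS, then given compound in medium with 10% delipoprotein serum for 19 h at 37 °C. DiI-labelled human LDL was then added for 5 h, with 30-50-fold unlabelled LDL defining nonspecific uptake. Specific fluorescence per protein is expressed as % of control. EC25 is the concentration giving 25% up-regulation (n = 1).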
# [5] = Solubility in phosphate buffer at pH 7.4 by HPLC analysis; type: physicochemical
# Outline: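 Solubility in phosphate buffer was measured at room temperature, with the dissolved amount quantified by HPLC.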
# [6] = AUC (0 to 360 mins) in hamster at 10 mg/kg; type: ADME, organism-based; design: time < 6 hr, dose 10 mg/kg; conditions: cricetinae, plasma
# Outline: (§2)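 Male hamsters received a single oral dose of 10 mg/kg as the sodium salt, and serum drug concentration was followed over time. Values are mean ± SEM, n = 3.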
# [7] = Cmax in hamster at 10 mg/kg; type: ADME, organism-based; design: dose 10 mg/kg; conditions: cricetinae, in vivo; outline: as §2
# [8] = test system: Hamster; experiment: Antihyperlipidemic activity in high-cholesterol diet fed hamster model assessed as reduction of plasma total LDL cholesterol level at 10 mg/kg, po administered qd for 7 days; type: functional, Cricetinae; design: scale not given: the % may be the effect or the level left; outline: as §1
# [9] = test system: Hamster; experiment: Antihyperlipidemic activity in high-cholesterol diet fed hamster model assessed as reduction of plasma total cholesterol level at 30 mg/kg, po administered qd for 7 days; type: functional, Cricetinae; design: scale not given: the % may be the effect or the level left; outline: as §1
# [10] = test system: Hamster; experiment: Antihyperlipidemic activity in high-cholesterol diet fed hamster model assessed as reduction of plasma total cholesterol level at 10 mg/kg, po administered qd for 7 days; type: functional, Cricetinae; design: scale not given: the % may be the effect or the level left; outline: as §1
# [11] = test system: Hamster; experiment: Antihyperlipidemic activity in high-cholesterol diet fed hamster model assessed as reduction of plasma total LDL cholesterol level at 30 mg/kg, po administered qd for 7 days; type: functional, Cricetinae; design: scale not given: the % may be the effect or the level left; outline: as §1
# [12] = test system: HepG2; experiment: Upregulation of LDL receptor expression in human HepG2 cells at 1 uM in presence of ARH-specific siRNA; type: functional, cell-based
# [13] = test system: HepG2; experiment: Increase of [125I]LDL cholesterol degradation in human HepG2 cells; type: functional, cell-based
# [14] = test system: HepG2; experiment: Increase of [125I]LDL cholesterol degradation in human HepG2 cells at 0.1 uM; type: functional
# [15] = test system: Hamster; experiment: Antihyperlipidemic activity in high-cholesterol diet fed hamster model assessed as reduction of plasma total cholesterol level at 3 mg/kg, po administered qd for 7 days; type: functional, Cricetinae; design: scale not given: the % may be the effect or the level left; outline: as §1
# [16] = test system: Hamster; experiment: Antihyperlipidemic activity in high-cholesterol diet fed hamster model assessed as reduction of plasma total LDL cholesterol level at 1 mg/kg, po administered qd for 7 days; type: functional, Cricetinae; design: scale not given: the % may be the effect or the level left; outline: as §1
# [17] = test system: Hamster; experiment: Antihyperlipidemic activity in high-cholesterol diet fed hamster model assessed as reduction of plasma total LDL cholesterol level at 3 mg/kg, po administered qd for 7 days; type: functional, Cricetinae; design: scale not given: the % may be the effect or the level left; outline: as §1
# [18] = test system: HepG2; experiment: Increase of [125I]LDL cholesterol degradation in human HepG2 cells at 1 uM; type: functional
# [19] = test system: HepG2; experiment: Increase of [125I]LDL cholesterol degradation in human HepG2 cells at 0.01 uM; type: functional
# [20] = test system: Hamster; experiment: Antihyperlipidemic activity in high-cholesterol diet fed hamster model assessed as reduction of plasma total cholesterol level at 1 mg/kg, po administered qd for 7 days; type: functional, Cricetinae; design: scale not given: the % may be the effect or the level left; outline: as §1
Structure (SMILES),pIC50 [3],EC25 [4] [µM],solubility [5] [µg/mL],other results
COc1cccc(C2(C(=O)NS(=O)(=O)Oc3c(C(C)C)cccc3C(C)C)CCN(c3ccccc3OC)CC2)c1 [listing 1 of 2 here],,,,Activity [1]: Dose-dependent effect; Activity [2]: Dose-dependent effect
COc1cccc(C2(C(=O)NS(=O)(=O)Oc3c(C(C)C)cccc3C(C)C)CCN(c3nccc(C(F)(F)F)n3)CC2)c1,< 6.00,> 10,,
CCCc1ccccc1OS(=O)(=O)NC(=O)C1(c2cccc(OC)c2)CCN(c2ccccc2OC)CC1,< 6.00,4.07,,
COc1cccc(C2(C(=O)NS(=O)(=O)Oc3c(C(C)C)cccc3C(C)C)CCN(c3ncc(Br)cn3)CC2)c1,< 6.00,0.61,< 0.1,
CC(C)c1cccc(C(C)C)c1OS(=O)(=O)NC(=O)C1(c2cccc(O)c2)CCN(c2ncccn2)CC1,,> 10,200,
COc1cccc(C2(C(=O)Nc3c(C(C)C)cccc3C(C)C)CCN(c3ccccc3OC)CC2)c1,< 6.00,> 10,,
COc1cccc(C2(C(=O)NS(=O)(=O)Oc3c(C(C)C)cccc3C(C)C)CCN(C(=O)c3ccccc3)CC2)c1,< 6.00,> 10,,
COc1cccc(C2(C(=O)NS(=O)(=O)Oc3c(C(C)C)cccc3C(C)C)CCN(c3ccccc3OC)CC2)c1.Cl,,,,AUC(0-t) at 6 h [6]: 690 ng·h/mL; Cmax [7]: 300 ng/mL
COc1cccc(C2(C(=O)NS(=O)(=O)Oc3ccccc3C3CCCC3)CCN(c3ccccc3OC)CC2)c1,< 6.00,0.69,,
COc1cccc(C2(C(=O)NS(=O)(=O)Oc3c(C(C)C)cccc3C(C)C)CCN(c3ccccc3OC)CC2)c1 [listing 2 of 2 here],6.48,0.37,,Activity [8]: -18%; Cmax [7]: 13 ng/mL; Activity [9]: -17%; Activity [10]: -10%; Activity [11]: -25%
COc1cccc(C2(C(=O)NS(=O)(=O)Oc3c(C(C)C)cccc3C(C)C)CCN(c3nc4ccccc4s3)CC2)c1,< 6.00,0.26,3,
COc1cccc(C2(C(=O)NS(=O)(=O)Oc3c(C(C)C)cccc3C(C)C)CCN(c3nccc(C)n3)CC2)c1,< 6.00,0.5,200,
CCCc1cnc(N2CCC(C(=O)NS(=O)(=O)Oc3c(C(C)C)cccc3C(C)C)(c3cccc(OC)c3)CC2)nc1,< 6.00,> 10,,
CC(C)c1c(C(=O)Nc2ccccc2)c(-c2ccccc2)c(-c2ccc(F)cc2)n1CC[C@@H](O)C[C@@H](O)CC(=O)O,,,,Activity [12]: Active
CCCCn1c(=O)c(NC(=O)Nc2c(C(C)C)cc(N)cc2C(C)C)c(-c2cccc(OCCCO)c2)c2cccnc21.Cl.O,7.51,0.49,,Activity [8]: -31%; Activity [10]: -29%
COc1cccc(C2(C(=O)NS(=O)(=O)Oc3c(C(C)C)cccc3C(C)C)CCN(C)CC2)c1,< 6.00,> 10,,
CC(C)c1cccc(C(C)C)c1OS(=O)(=O)NC(=O)C1(c2cccc(OCCCO)c2)CCN(c2ncccn2)CC1,,> 10,> 200,

Structure (SMILES),pIC50 [3],EC25 [4] [µM],solubility [5] [µg/mL],other results
CCCOc1cccc(C2(C(=O)NS(=O)(=O)Oc3c(C(C)C)cccc3C(C)C)CCN(c3ncccn3)CC2)c1,,> 10,< 0.3,
CCOc1cccc(C2(C(=O)NS(=O)(=O)Oc3c(C(C)C)cccc3C(C)C)CCN(c3ncccn3)CC2)c1,,3.1,69,
COc1cccc(C2(C(=O)NS(=O)(=O)Oc3c(C(C)C)cccc3C(C)C)CCN(c3ncccn3)CC2)c1 [listing 1 of 2 here],,,,Activity [12]: inactive; Activity [1]: Dose-dependent effect; Activity [13]: Dose-dependent effect; Activity [2]: Dose-dependent effect
COc1cccc(C2(C(=O)[N-]S(=O)(=O)Oc3c(C(C)C)cccc3C(C)C)CCN(c3ncccn3)CC2)c1.[Na+],,,230,AUC(0-t) at 6 h [6]: 1090 ng·h/mL; Cmax [7]: 290 ng/mL
COc1cccc(C2(C(=O)N(C)S(=O)(=O)Oc3c(C(C)C)cccc3C(C)C)CCN(c3ncccn3)CC2)c1,< 6.00,> 10,< 0.3,
COc1cccc(C2(C(=O)NS(=O)(=O)Oc3ccccc3)CCN(c3ccccc3OC)CC2)c1,< 6.00,> 10,,
COc1cccc(C2(C(=O)NS(=O)(=O)Oc3c(C(C)C)cccc3C(C)C)CCN(c3ncccn3)CC2)c1 [listing 2 of 2 here],< 6.00,0.047,,Activity [14]: 136%; Activity [8]: -38%; Activity [15]: -12%; Activity [16]: -24%; Activity [17]: -27%; Activity [10]: -17%; Activity [18]: 140%; Activity [19]: 119%; Activity [20]: -8%
COc1cccc(C2(C(=O)[N-]S(=O)(=O)Oc3c(C(C)C)cccc3C(C)C)CCN(c3ccccc3OC)CC2)c1.[Na+],,,,AUC(0-t) at 6 h [6]: 1160 ng·h/mL; Cmax [7]: 420 ng/mL
COc1cccc(C2(C(=O)NS(=O)(=O)Oc3ccccc3C)CCN(c3ccccc3OC)CC2)c1,< 6.00,3.88,,
CC(C)c1cccc(C(C)C)c1OS(=O)(=O)NC(=O)C1(c2cccc(OCCO)c2)CCN(c2ncccn2)CC1,,1.5,> 200,
COc1cccc(C2(C(=O)NS(=O)(=O)Oc3c(C(C)C)cccc3C(C)C)CCNCC2)c1,< 6.00,> 10,,
COc1cccc(C2(C(=O)NS(=O)(=O)Oc3c(C(C)C)cccc3C(C)C)CCN(c3ncccc3OC)CC2)c1,< 6.00,> 10,,
COc1cccc(C2(C(=O)NS(=O)(=O)Nc3c(C(C)C)cccc3C(C)C)CCN(c3ccccc3OC)CC2)c1,< 6.00,> 10,,
COc1cccc(C2(C(=O)NS(=O)(=O)Oc3c(C(C)C)cccc3C(C)C)CCN(c3ccccc3)CC2)c1,< 6.00,1.52,180,
COc1cccc(C2(C(=O)NS(=O)(=O)Oc3c(C)cccc3C)CCN(c3ccccc3OC)CC2)c1,6.39,> 10,,
COc1cccc(C2(C(=O)NS(=O)(=O)Oc3c(C(C)C)cccc3C(C)C)CCN(C(C)=O)CC2)c1,< 6.00,> 10,,
